Measurements reported in article PMC9291822 (British Journal of Clinical Pharmacology, 2021).
Like-named read-outs stand apart in the source and are kept apart here.

What was measured:
[1] = multiple dosing of capmatinib; cited from earlier work
[2] = assay type: in vivo, human; conditions: for AUCinf of metabolite, GM / AUCinf of metabolite, mean (SD) / AUClast of metabolite, GM / AUClast of metabolite, mean (SD) / Cmax of metabolite, GM / Cmax of metabolite, mean (SD) / Metabolite ratio of AUCinf, GM / Metabolite ratio of AUCinf, mean (SD) / Metabolite ratio of AUClast, GM / Metabolite ratio of AUClast, mean (SD) / Tmax of metabolite, median (range) / t½ of metabolite, GM / t½ of metabolite, mean (SD): after capmatinib single oral dose 200 mg
How it was run: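 Adults aged 18–75 with hepatic impairment (Child–Pugh A/B/C, also reclassified by NCI Organ Dysfunction Working Group criteria) or normal function, matched on age, weight and sex. Overnight fast (≥10 h), single oral 200 mg (2 × 100 mg tablets), fasting ≥4 h post-dose. Plasma sampled predose to 72 h; parent and metabolite measured by validated LC-MS/MS (LLOQ ~1.00 ng/mL). Noncompartmental analysis; GM ratios vs normal with 90% CIs.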

[3] = mild (n = 6), listed as M16 (CMN288)
[4] = moderate (n = 8), listed as M16 (CMN288)
[5] = normal (n = 9), listed as M16 (CMN288)
[6] = severe (n = 6), listed as M16 (CMN288)

CNC(=O)c1ccc(-c2nn3c(Cc4ccc5ncccc5c4)cnc3[nH]c2=O)cc1F [CMN288]
accumulation of metabolite after multiple dosing [1]: does not accumulate | AUCinf of metabolite, GM ([2]; mild (n = 6)): 2190 ng·h/mL | AUCinf of metabolite, mean (SD) ([2]; mild (n = 6)): 2300 (691) ng × h/mL | AUClast of metabolite, GM ([2]; mild (n = 6)): 2150 ng·h/mL | AUClast of metabolite, mean (SD) ([2]; mild (n = 6)): 2250 (677) ng × h/mL | Cmax of metabolite, GM ([2]; mild (n = 6)): 423 ng/mL | Cmax of metabolite, mean (SD) ([2]; mild (n = 6)): 492 (272) ng/mL | Metabolite ratio of AUCinf, GM ([2]; mild (n = 6)): 0.440 (23.8) fold | Metabolite ratio of AUCinf, mean (SD) ([2]; mild (n = 6)): 0.450 (0.0988) fold | Metabolite ratio of AUClast, GM ([2]; mild (n = 6)): 0.437 (24.1) fold | Metabolite ratio of AUClast, mean (SD) ([2]; mild (n = 6)): 0.447 (0.100) fold | Tmax of metabolite, median (range) ([2]; mild (n = 6)): 1.00 (1.00–2.00) h | t½ of metabolite, GM ([2]; mild (n = 6)): 6.84 h | t½ of metabolite, mean (SD) ([2]; mild (n = 6)): 7.86 (5.49) h | Metabolite ratio of AUCinf, GM [2, 3]: 0.440 fold | Metabolite ratio of AUClast, GM [2, 3]: 0.437 fold | AUCinf of metabolite, GM ([2]; moderate (n = 8)): 3400 ng·h/mL | AUCinf of metabolite, mean (SD) ([2]; moderate (n = 8)): 3850 (2490) ng × h/mL | AUClast of metabolite, GM ([2]; moderate (n = 8)): 3370 ng·h/mL | AUClast of metabolite, mean (SD) ([2]; moderate (n = 8)): 3830 (2490) ng × h/mL | Cmax of metabolite, GM ([2]; moderate (n = 8)): 587 ng/mL | Cmax of metabolite, mean (SD) ([2]; moderate (n = 8)): 738 (645) ng/mL | Metabolite ratio of AUCinf, GM ([2]; moderate (n = 8)): 0.573 (67.7) fold | Metabolite ratio of AUCinf, mean (SD) ([2]; moderate (n = 8)): 0.680 (0.443) fold | Metabolite ratio of AUClast, GM ([2]; moderate (n = 8)): 0.573 (68.0) fold | Metabolite ratio of AUClast, mean (SD) ([2]; moderate (n = 8)): 0.680 (0.445) fold | Tmax of metabolite, median (range) ([2]; moderate (n = 8)): 1.00 (1.00–3.00) h | t½ of metabolite, GM ([2]; moderate (n = 8)): 6.42 h | t½ of metabolite, mean (SD) ([2]; moderate (n = 8)): 7.32 (5.16) h | Metabolite ratio of AUCinf, GM [2, 4]: 0.573 fold | Metabolite ratio of AUClast, GM [2, 4]: 0.573 fold | AUCinf of metabolite, GM ([2]; normal (n = 9)): 4560 ng·h/mL | AUCinf of metabolite, mean (SD) ([2]; normal (n = 9)): 4820 (1880) ng × h/mL | AUClast of metabolite, GM ([2]; normal (n = 9)): 4520 ng·h/mL | AUClast of metabolite, mean (SD) ([2]; normal (n = 9)): 4780 (1880) ng × h/mL | Cmax of metabolite, GM ([2]; normal (n = 9)): 1010 ng/mL | Cmax of metabolite, mean (SD) ([2]; normal (n = 9)): 1050 (328) ng/mL | Metabolite ratio of AUCinf, GM ([2]; normal (n = 9)): 0.704 (24.1) fold | Metabolite ratio of AUCinf, mean (SD) ([2]; normal (n = 9)): 0.722 (0.181) fold | Metabolite ratio of AUClast, GM ([2]; normal (n = 9)): 0.702 (24.0) fold | Metabolite ratio of AUClast, mean (SD) ([2]; normal (n = 9)): 0.720 (0.180) fold | Tmax of metabolite, median (range) ([2]; normal (n = 9)): 1.50 (1.00–2.00) h | t½ of metabolite, GM ([2]; normal (n = 9)): 9.96 h | t½ of metabolite, mean (SD) ([2]; normal (n = 9)): 11.4 (6.92) h | Metabolite ratio of AUCinf, GM [2, 5]: 0.704 fold | Metabolite ratio of AUClast, GM [2, 5]: 0.702 fold | AUCinf of metabolite, GM ([2]; severe (n = 6)): 2130 ng·h/mL | AUCinf of metabolite, mean (SD) ([2]; severe (n = 6)): 2350 (1200) ng × h/mL | AUClast of metabolite, GM ([2]; severe (n = 6)): 2110 ng·h/mL | AUClast of metabolite, mean (SD) ([2]; severe (n = 6)): 2330 (1210) ng × h/mL | Cmax of metabolite, GM ([2]; severe (n = 6)): 262 ng/mL | Cmax of metabolite, mean (SD) ([2]; severe (n = 6)): 287 (130) ng/mL | Metabolite ratio of AUCinf, GM ([2]; severe (n = 6)): 0.266 (32.2) fold | Metabolite ratio of AUCinf, mean (SD) ([2]; severe (n = 6)): 0.276 (0.0802) fold | Metabolite ratio of AUClast, GM ([2]; severe (n = 6)): 0.264 (32.2) fold | Metabolite ratio of AUClast, mean (SD) ([2]; severe (n = 6)): 0.274 (0.0795) fold | Tmax of metabolite, median (range) ([2]; severe (n = 6)): 3.00 (1.50–6.00) h | t½ of metabolite, GM ([2]; severe (n = 6)): 5.87 h | t½ of metabolite, mean (SD) ([2]; severe (n = 6)): 5.93 (0.907) h | Metabolite ratio of AUCinf, GM [2, 6]: 0.266 fold | Metabolite ratio of AUClast, GM [2, 6]: 0.264 fold | decrease in metabolite GM AUCinf vs. normal group ([2]; mild group): 52.0% | decrease in metabolite GM AUClast vs. normal group ([2]; mild group): 52.4% | decrease in metabolite GM Cmax vs. normal group ([2]; mild group): 58.1% | decrease in metabolite GM t1/2 vs. normal group ([2]; mild group): 31.3% | decrease in metabolite GM AUCinf vs. normal group ([2]; moderate group): 25.4% | decrease in metabolite GM AUClast vs. normal group ([2]; moderate group): 25.4% | decrease in metabolite GM Cmax vs. normal group ([2]; moderate group): 41.9% | decrease in metabolite GM t1/2 vs. normal group ([2]; moderate group): 35.5% | decrease in metabolite GM AUCinf vs. normal group ([2]; severe group): 53.3% | decrease in metabolite GM AUClast vs. normal group ([2]; severe group): 53.3% | decrease in metabolite GM Cmax vs. normal group ([2]; severe group): 74.1% | decrease in metabolite GM t1/2 vs. normal group ([2]; severe group): 41.1% | decrease in metabolite GM AUCinf and AUClast vs. normal hepatic function ([2]; the 3 hepatic impairment groups): 25–53%
